Assay results reported in the EternaBench riboswitch data.

Test system: MS2 coat protein
Experiment: apparent Kd, MS2 coat protein; higher = weaker binding; RNA-MaP array; FMN 200 µM where present
Summary of the method: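 Designs were transcribed by stalled E. coli RNA polymerase on Illumina sequencing-chip clusters. They were titrated with SNAP-549-labelled MS2 coat protein from 0.7 or 1.5 nM, doubling to 3 µM, in 100 mM Tris-HCl pH 7.5, 80 mM KCl, 4 mM MgCl2, BSA, DTT, yeast tRNA and Tween-20, without and then with constant ligand. The apparent Kd is the median of filtered per-cluster fits after normalisation of green signal to red-channel RNA signal and control-cluster median Fmax.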

[1] = designed as: OFF switch for flavin mononucleotide, no ligand
[2] = ligand present: flavin mononucleotide, designed as: OFF switch for flavin mononucleotide
[3] = designed as: ON switch for flavin mononucleotide, no ligand
[4] = ligand present: flavin mononucleotide, designed as: ON switch for flavin mononucleotide

Row | Sequence | apparent Kd [1] | apparent Kd [2] | apparent Kd [3] | apparent Kd [4]
1 | AUCCUACAUGAGGAUCACCCAUGUCAGGAUAUCCAAGAAAUGUGGCCGUAUCGGCCACGGAGAAGGGACGGGUG | 40 nM | 60.8 nM |  | 
2 | AUGGUACAUGAGGAUCACCCAUGUUAGGAUAUCGCGUGUUCUAAAACUAAGAGAUACACGAGAAGGGACGACAU | 90.2 nM | 67.7 nM |  | 
3 | UUGGACGUCGUAGGAUAUGUAGGAUAUUCCUACAUGAGGAUCACCCAUGUUGACGUGGAAGAAGGACAGAAGGACGAUGUCCAU |  |  | 55.3 nM | 4.63 nM
4 | UAUGGGUGUGUGAGGAUAUACGAAGGCAGUGGCCAGUAGAAGGUACAUGAGGAUCACCCAUGUGUCCAAAAGUG | 14.1 nM | 18.4 nM |  | 
5 | AUAAUUUUAUAAUUCUUUUUAUUCAGAAGGCAUAACAUGAGGAUCACCCAUGUAAAUUAAUGUUAUGAGGAUAUGAUUUGGUUA | 22.5 nM | 118 nM |  | 
6 | AUUUUGUGAGGAUAUGUGGCUUCGAUCGUGAAAACGAGGCUACAGAAGGCACAUGAGGAUCACCCAUGUUCCUA | 20.5 nM | 169 nM |  | 
7 | GGAUGACAAAGUCAUCCAAAUCGAACAUGAGGAUCACCCAUGUAGGAUAUGCUACUGAAACAGUAGCAGAAGGACAUGUGCUUU | 35.3 nM | 187 nM |  | 
8 | AGUUCUUGUGAAGGAUAUACGGCGGGUCGCGCAGUAGAAGGUCACAUGAGGAUCACCCAUGUCGACAUUGUGCAGUAUCGACAA | 82.9 nM | 465 nM |  | 
9 | UACACUACUGAGAAGGGAUACAUAUAAUUUUAGUCAGGAUAUCGAUACAGUGCAGCAUGAGGACAUGAGGAUCACCCAUGUAUU |  |  | 22.3 nM | 14.6 nM
10 | CAGCAUCAUGUAGGAUAUGCGUGGCGAAGCUAUGCAGAAGGACAUGAGGAUCACCCAUGUCUUACUGUGCGUACACAGUUGCUG | 6.87 nM | 11.3 nM |  | 
11 | UCAUAUUUACAAGGAUAUCAAUUAUUUAUACAUCCUACAUGAGGAUCACCCAUGUUAAUAUAUUUUGAGAAGGUGUAUUGUCGG |  |  | 32.1 nM | 31.2 nM
12 | AUUGUAUGGGAAGGAUAUAGAAUAUUAUUUUAACAUGAGGAUCACCCAUGUAACCUUAUGUGUAGCUAGAAGGUCCGUUUAUUA | 131 nM | 157 nM |  | 
13 | CCUCAGUAAGGAUAUCAGCUUAUAAAGUUGGUAAUGAGAGCUGAGAAGGUACAUGAGGAUCACCCAUGUUAGUU | 21.4 nM | 66.3 nM |  | 
14 | AUAUACGUUGAGGAUAUGCGAAUAAGUAUAGUUGCAGAAGGCGACACAUGAGGAUCACCCAUGUUCAUGGACAC | 28.2 nM | 44.6 nM |  | 
15 | GGUACUCAAAGAGUACCAAUACGAACAUGAGGAUCACCCAUGUAGGAUAUGCUACUCAAAGAGUAGCAGAAGGAUAUGAUGUAU | 39.7 nM | 44.9 nM |  | 
16 | AUGUUUCAUGUAGGAUAUGCAUACUGUUAGUAUGCAGAAGGACAUGAGGAUCACCCAUGUAUAUUAUCAUUACAUAUCAUACAU | 60.4 nM | 492 nM |  | 
17 | CGAUAUUAUGCAGGAUAUCUUCCUUGAAUGAGGAGAGAAGGGCAUAGGGAGACAUAAGCCUUAUUACAUGAGGAUCACCCAUGU | 10.7 nM | 8.83 nM |  | 
18 | GGAUGACAAAGUCAUCCAAAUCGAACAUGAGGAUCACCCAUGUAGGAUAUGCUACUCAAAGAGUAGCAGAAGGACAUGUGCUUU | 37.1 nM | 196 nM |  | 
19 | UUCUACAAGUAAGGAUAUCGGCUAUAGUUAACUCGAGAAGGUACAUGAGGAUCACCCAUGUAGUAGAUACAGACUACUGGCUUG | 10.9 nM | 13.3 nM |  | 
20 | UUAUGUCGCGUAGGAUAUCACUAGAGUUGUAAUUUAAUUGUAAUUUCGAUGUGAGAAGGACGUACACAUGAGGAUCACCCAUGU | 19.5 nM | 16.3 nM |  | 
21 | UGGUACUAGGGAGGAUAUGGGAAGAUACAUGAGGAUCACCCAUGUUUAAGAGUGCCGAGAGGCAACUAGAAGGCCCUAGUACCU |  |  | 1030 nM | 83 nM
22 | CCAUCAGCGGGCGUAUCGGUUGGACAUGAGGAUCACCCAUGUAGAAGGACAGGAGUAUUUCGGCUGUAGGAUAUACAUUUGGUG | 22.5 nM | 52.7 nM |  | 
23 | CUCAGACAUGAGGAUCACCCAUGUCAGGAUAUCGUCUACCUGUGGAAACACAGGUAGACGAGAAGGGAUGUGUU | 51.6 nM | 44.1 nM |  | 
24 | UUUAUGUCAGGAUAUGAGGAGUAGAACAAUAGUACUACUCCUCAGAAGGGACAUGAGGAUCACCCAUGUUCCUC | 20.7 nM | 91.9 nM |  | 
25 | GUGCUUGUCGAAGGAUAUGGUUACAUGAGGAUCACCCAUGUUAUGCUUGGUUACUUGUUUAGUUUCCAGAAGGUCGAUUAGUUG | 53.4 nM | 163 nM |  | 
26 | AAGAUACAUGAGGAUCACCCAUGUCGAGAGAGACGAGGAUAUCUGAAUCGAUUAGAUUACGGAGAAGGCGUGAAAA |  |  | 31.5 nM | 25.6 nM
27 | GUCUUGUCAGGAUAUCUUACAUAACAAUCGUAGUUACAAUUGGAGAAGGGACAUGAGGAUCACCCAUGUUAGCG | 32.9 nM | 36 nM |  | 
28 | GCGAGUAAAGCAGGAUAUCUAUUGUCUCUGUAACAUGAGGAUCACCCAUGUAGAGAAGGGCUUAGUCAUACAAUUCGAACUCGC | 7.86 nM | 7.32 nM |  | 

Row | Sequence | apparent Kd [1] | apparent Kd [2] | apparent Kd [3] | apparent Kd [4]
29 | CGAUGGUAGACAGGAUAUCGACCGGGAUACUAUGAAGACUAUAAACACAUGAGGAUCACCCAUGUCGAGAAGGGUCUCACAGCG | 37.1 nM | 60.9 nM |  | 
30 | UCUGGGUCUGUGAGGAUAUUGGGUCUGAAAGGGCUCGAGAAGGCACAUGAGGAUCACCCAUGUAAGGGCUCGGG | 27.6 nM | 21.6 nM |  | 
31 | UUCAGACAUGAGGAUCACCCAUGUGAGGAUAUGAUGCGAUCGUCGAAAGACGAUAGCAUCAGAAGGCACGUAUG | 82.9 nM | 135 nM |  | 
32 | GUAGAGUAAGGAUAUUGUGAAUAGGAUAGAAUGGUUAGAAGCAAGAAGGUACAUGAGGAUCACCCAUGUAAUGU | 22.5 nM | 23.6 nM |  | 
33 | GCUAAGAGUGUGAGGAUAUGCUGGUCCUUGGAUCAGCAGAAGGCACAUGAGGAUCACCCAUGUGAAAACUUAGC | 23.3 nM | 89.6 nM |  | 
34 | CUGUGACGGUGCGCAAGUGGACGUAGAAGGGUCACAUGAGGAUCACCCAUGUGGGCCUGCUAUUGACAGGAUAUACGUUCGUAC | 5.28 nM | 5 nM |  | 
35 | UUGUUAUAUGUAGGAUAUGCAUAUUGUUAUUAUGCAGAAGGACAUGAGGAUCACCCAUGUAUAUUAUUAUUAUAUAUUAUAUAU | 32 nM | 64.7 nM |  | 
36 | ACUCGCGGAGAGAAGGGAUUUGUACAUGAGGAUCACCCAUGUCGCACGGUCAGGAUAUCUUCGUCAGGUACAACAUACGUCCCG |  |  | 16.8 nM | 6.99 nM
37 | AAUAUAAAAGAGCUGGAUAACUCGACAUGAGGAUCACCCAUGUAGGAUAUCAGCACGAUAAGUGCUGAGAAGGACAACCAGCUC | 14.7 nM | 16.2 nM |  | 
38 | UGUCAUAUAUAGAAGGGUAGUAGGGUUUUACAUGAGGAUCACCCAUGUAUUAUAGGAUAUGUGUAUAGUUUUUAUUCAAGUAUA | 32.8 nM | 25.4 nM |  | 
39 | GUUUUGAUAGGAUAUACAUGAGGAUCACCCAUGUCCCACCGGUUACCUAUGACCAUAUGUAGAAGGAUCGUUUG | 51.7 nM | 78.9 nM |  | 
40 | UAUCUAUUUAUGGGAUUAGAAUAUGAGGAUAUCAUUUAUUUAUACAUGAGGAUCACCCAUGUUACUGAGAAGGCAUAUUUAAUA |  |  | 13.4 nM | 7.47 nM
41 | GCCAUCGCAUGAGGAUAUGGUCACCUUUGGUGACCAGAAGGCAUGUCAUAAGACAUGAGGAUCACCCAUGUAGUUAAGAUGGCA |  |  | 843 nM | 48 nM
42 | AAAAAGCGAGGAUAUACAUGAGGAUCACCCAUGUCAAACGGUAAGACCGCAGGAAAAAGUAGAAGGCGCAAAAA | 61.5 nM | 98.5 nM |  | 
43 | GCUGCGUACGUAGGAUAUACAUGAGGAUCACCCAUGUAACUCGGACUCUAAGCGGGUGCGCGCAUGUAGAAGGACGGGCGAGCC | 33.3 nM | 57.2 nM |  | 
44 | UGAUAGGACAGAGGAUAUGCCGAUAGGAUCUAUUAUCGAAGAAUCCUCACAUGAGGAUCACCCAUGUAGAAGGCUGUCCUAUCU | 9.32 nM | 36.6 nM |  | 
45 | CGCACUGAUAGAGGAUAUGUUGUACAUGAGGAUCACCCAUGUGUUUUUGUAUCAAUAUUUGUGAAACAGAAGGCUAUUAGUGCG | 7.58 nM | 5.65 nM |  | 
46 | UCUAGGGACGCAGGAUAUGGAGUGAGUGUCUAUCACAUGAGGAUCACCCAUGUUUGGGUCUCACGCUAGAAGGGCGAAUGUGGG |  |  | 357 nM | 63.5 nM
47 | UACAAUCUAUCUGAGGAUAUCAUGAUUAUAACAUGAGGAUCACCCAUGUGCAGGAAAACUGCAUAUGAGAAGGCAGAUAGAUUGU |  |  | 611 nM | 98 nM
48 | UGGUCAUGAUCAGGAUAUUAACAUGGGCUACAUUAAGAAGGGAUAGUGAGAUGCGAACUGAACGACAUGAGGAUCACCCAUGUA |  |  | 51.9 nM | 35.8 nM
49 | AGAUGACAAAGUCAUCUCUGACAGACAUGAGGAUCACCCAUGUAGGAUAUACUACUCAAAGAGUAGUAGAAGGACAUGUGUCUU | 33 nM | 95.7 nM |  | 
50 | UAUGUGUCAGGAUAUGGAUUAGUUCGGGAUUCGGAACUGGUUCAGAAGGGACAUGAGGAUCACCCAUGUUUUUC | 33.1 nM | 169 nM |  | 
51 | UCCACUGCUGAGAAGGGAUACAUAUGGUUCUAGUCAGGAUAUCGAUACAGUGCAGCAUGAGGACAUGAGGAUCACCCAUGUAUU |  |  | 25.6 nM | 18.6 nM
52 | GUCCUCUCUGAGGAUAUUAUCCGGUCCGAUUGAUAAGAAGGCAGUACAUGAGGAUCACCCAUGUGGGUUGUCUG | 62.6 nM | 170 nM |  | 
53 | AAAGGCCAAGGAUAUACAUGAGGAUCACCCAUGUCGAGUCCCGGGCAUGUAAGUUGGUGUAGAAGGUGGAAGAA | 13.4 nM | 13.5 nM |  | 
54 | CGAUAUGAUAGAGGAUAUGUAAUACAUGAGGAUCACCCAUGUUACAUGGGAAUUAUAAAUAAUUAACAGAAGGCUAUUCUAUCG | 63.8 nM | 177 nM |  | 
55 | ACAUGAUAUGUAGGAUAUCACAACUUGUGUUAUAAAAUUGUAAUUUAGGAUUGAGAAGGACAUUUACAUGAGGAUCACCCAUGU | 17.6 nM | 13.3 nM |  | 
